The values below come from publication PMC4198695 (Neoplasia (New York, N.Y.), 2014).

In one data set the test system is U251 cells. The data set is described as follows: Clonogenic proliferation assay, U251. Format: cell-based, human. The settings on record: U251, 10 μM for 24 h, then 14 days drug-free. Put shortly:
(§1)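 Cells were seeded in 6-well plates in 6 replicates: U87 at 5 × 10^2 cells/well, U251 at 1 × 10^3 cells/well. After 24 h at 37 °C they were exposed to 10 μM test compound or drug-free medium for 24 h. Cells were then PBS-washed and grown 14 days drug-free, stained with 0.5% crystal violet for 30 min, and colonies counted. Survival was normalized to drug-free control.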

The subject of the next data set is U251 glioblastoma cells. The data set is described as follows: MTT toxicity assay, U251. Format: cell-based. Particulars: Homo sapiens, U-251, 168 h, read-out: IC50 (MTT assay), U251, 7 days incubation. The gist of the method:
(§2)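 U87 (2.5 × 10^3) or U251 (5 × 10^3) cells per well were incubated 24 h at 37 °C. Medium was then replaced with test compound at 100, 33, 10, 3.3, 1, 0.3, 0.1 and 0.03 μM, in triplicate, for 7 days at 37 °C. Cells received 10% MTT in medium for 4 h, then solubilization solution. Absorbance was read at 570 nm with 690 nm background, and percent survival calculated versus control wells.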

The next data set concerns U87 cells. The data set is described as follows: Clonogenic proliferation assay, U87. Format: cell-based, human. Particulars: U87, 10 μM for 24 h, then 14 days drug-free. Put shortly:
as §1

The conditions of data set [1]: humans, twice daily; cited from earlier work.
For another data set, the system named is U87 glioblastoma cells. The data set is described as follows: MTT toxicity assay, U87. Format: cell-based. The settings on record: Homo sapiens, 168 h, read-out: IC50 (MTT assay), U87, 7 days incubation. Put shortly: as §2
In general terms: Formazan colour is commonly taken as a measure of viable cells.

With `O=C(c1cc(Cc2n[nH]c(=O)c3ccccc23)ccc1F)N1CCN(C(=O)C2CC2)CC1` [Olaparib, 4-[3-(4-cyclopropanecarbonylpiperazine-1-carbonyl)-4-fluorobenzyl]-2H-phthalazin-1-one], in the data set on U251 cells, the “cell survival rate normalized to control” value is reported as 46.9%. Also, the IC50 came out at 5.5 ± 1.2 µM in the data set on U251 glioblastoma cells and 23.8 ± 1.3 µM with U87 glioblastoma cells. In addition, the “decrease in number of surviving colonies” value with U87 cells is given as 20-30%. In addition, in data set [1], the maximum tolerated dose was 400 mg.

A word on the IC50: it is the concentration needed to halve the response being measured.
